In ChEMBL document CHEMBL1123779, “Modifications of primaquine as antimalarials. 4. 5-Alkoxy derivatives of primaquine” (J Med Chem, 1987):

Key:
Plasmodium berghei [1] = experiment: Suppressive blood schizonticidal antimalarial activity evaluated in the trophozoite-induced Plasmodium berghei infection in mice (Mus musculus) at a dose 640 mg/kg given as number of toxic deaths; assay type: toxicity, organism-based; design: dose 640 mg/kg; conditions: in vivo
Procedure, shortened: (§1)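 Rane Laboratory mouse test with blood-induced P. berghei infection, five mice per group. Toxic deaths are deaths occurring before the 6th day postinfection.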

Plasmodium cynomolgi [2] = experiment: Cures in Plasmodium cynomolgi infected Rhesus monkeys (Macaca mulatta) on 0.125 mg/kg/day dose; assay type: functional
Plasmodium berghei [3] = experiment: Blood schizonticidal antimalarial activity in the trophozoite-induced Plasmodium berghei infection in mice (Mus musculus) at 20 mg/kg; assay type: functional; design: unit not given beside the values
Procedure, shortened: (§2)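 Run at the Rane Laboratory in mice infected with blood-induced P. berghei, five animals per group. Activity is the increase in mean survival time over untreated infected controls. A compound counts as active when treated-group MST is more than twice the control MST. Cures are mice surviving at 60 days postinfection.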

Mus musculus [4] = experiment: Suppressive blood schizonticidal antimalarial activity evaluated in the trophozoite-induced Plasmodium berghei infection in mice (Mus musculus) at a dose 40 mg/kg; assay type: functional; design: unit not given beside the values; procedure, shortened: as §2
Mus musculus [5] = experiment: Suppressive blood schizonticidal antimalarial activity evaluated in the trophozoite-induced Plasmodium berghei infection in mice (Mus musculus) at a dose 160 mg/kg given as no. of toxic deaths; assay type: functional; procedure, shortened: as §1
Plasmodium cynomolgi [6] = experiment: Cures in Plasmodium cynomolgi infected Rhesus monkeys (Macaca mulatta) on 0.25 mg/kg/day dose; assay type: functional
Mus musculus [7] = experiment: Suppressive blood schizonticidal antimalarial activity evaluated in the trophozoite-induced Plasmodium berghei infection in mice (Mus musculus) at a dose 320 mg/kg given as no. of toxic deaths; assay type: functional; procedure, shortened: as §1
Plasmodium cynomolgi [8] = experiment: Cures in Plasmodium cynomolgi infected Rhesus monkeys (Macaca mulatta) on 0.5 mg/kg/day; assay type: functional
Mus musculus [9] = experiment: Suppressive blood schizonticidal antimalarial activity evaluated in the trophozoite-induced Plasmodium berghei infection in mice (Mus musculus) at a dose 80 mg/kg; assay type: functional; design: unit not given beside the values; procedure, shortened: as §2
Plasmodium cynomolgi [10] = experiment: Cures in Plasmodium cynomolgi infected Rhesus monkeys (Macaca mulatta) on 1 mg/kg/day after 7 days; cured 2 of 2; assay type: functional
Plasmodium cynomolgi [11] = experiment: Cures in Plasmodium cynomolgi infected Rhesus monkeys (Macaca mulatta) on 0.316 mg/kg/day after 7 days; cured 0 of 3; assay type: functional
Mus musculus [12] = experiment: Suppressive blood schizonticidal antimalarial activity evaluated in the trophozoite-induced Plasmodium berghei infection in mice (Mus musculus) at a dose 160 mg/kg given as no. of cures; assay type: functional
Procedure, shortened: (§3)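 Run at the Rane Laboratory with blood-induced P. berghei infections in mice, five animals per group. A cure is a mouse surviving to 60 days postinfection. Deaths before day 6 are recorded separately as toxic deaths. Activity is scored from the increase in mean survival time over untreated controls, and counts as active when treated MST is more than twice control MST.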

Plasmodium cynomolgi [13] = experiment: Cures in Plasmodium cynomolgi infected Rhesus monkeys (Macaca mulatta) on 0.1 mg/kg/day after 7 days; cured 1 of 2; assay type: functional
Mus musculus [14] = experiment: Suppressive blood schizonticidal antimalarial activity evaluated in the trophozoite-induced Plasmodium berghei infection in mice (Mus musculus) at a dose 10 mg/kg; assay type: functional; procedure, shortened: as §2
Mus musculus [15] = experiment: Suppressive blood schizonticidal antimalarial activity evaluated in the trophozoite-induced Plasmodium berghei infection in mice (Mus musculus) at a dose 20 mg/kg given as no. of cures; assay type: functional; procedure, shortened: as §3
Plasmodium cynomolgi [16] = experiment: Cures in Plasmodium cynomolgi infected Rhesus monkeys (Macaca mulatta) on 0.316 mg/kg/day after 7 days; cures 2 of 2; assay type: functional
Mus musculus [17] = experiment: Suppressive blood schizonticidal antimalarial activity evaluated in the trophozoite-induced Plasmodium berghei infection in mice (Mus musculus) at a dose 5 mg/kg given as no. of cures; assay type: functional; procedure, shortened: as §3
Plasmodium cynomolgi [18] = experiment: Cures in Plasmodium cynomolgi infected Rhesus monkeys (Macaca mulatta) on 0.1 mg/kg/day after 7 days (x7); cured 0 of 2; assay type: functional
Plasmodium cynomolgi [19] = experiment: Cures in Plasmodium cynomolgi infected Rhesus monkeys (Macaca mulatta) on 10.0 mg/kg/day after 7 days; assay type: functional, organism-based
Plasmodium cynomolgi [20] = experiment: Radical curative antimalarial activity against Plasmodium cynomolgi in Rhesus monkeys (Macaca mulatta) at 1 mg/kg/day over 7 days; cured 4 of 4; assay type: functional
Plasmodium berghei [21] = experiment: Blood schizonticidal activity in trophozoite-induced Plasmodium berghei infected mice (Mus musculus) at 40 mg/kg; numbers cured; assay type: functional; procedure, shortened: as §3
Mus musculus [22] = experiment: Suppressive blood schizonticidal antimalarial activity evaluated in the trophozoite-induced Plasmodium berghei infection in mice (Mus musculus) at a dose 2.5 mg/kg; assay type: functional; procedure, shortened: as §2
Mus musculus [23] = experiment: Suppressive blood schizonticidal antimalarial activity evaluated in the trophozoite-induced Plasmodium berghei infection in mice (Mus musculus) at a dose 10 mg/kg given as no. of cures; assay type: functional; procedure, shortened: as §3
Mus musculus [24] = experiment: Suppressive blood schizonticidal antimalarial activity evaluated in the trophozoite-induced Plasmodium berghei infection in mice (Mus musculus) at a dose 80 mg/kg given as no. of cures; assay type: functional; procedure, shortened: as §3
Plasmodium cynomolgi [25] = experiment: Cures in Plasmodium cynomolgi infected Rhesus monkeys (Macaca mulatta) on 1 mg/kg/day after 7 days; cured 0 of 1; assay type: functional
Plasmodium cynomolgi [26] = experiment: Cures in Plasmodium cynomolgi infected Rhesus monkeys (Macaca mulatta) on 0.316 mg/kg/day after 7 days; cured 1 of 1; assay type: functional
Plasmodium cynomolgi [27] = experiment: Radical curative antimalarial activity against Plasmodium cynomolgi in Rhesus monkeys (Macaca mulatta) at 1 mg/kg/day over 7 days; cured 1 of 2; assay type: functional
Plasmodium cynomolgi [28] = experiment: Cures in Plasmodium cynomolgi infected Rhesus monkeys (Macaca mulatta) on 0.316 mg/kg/day after 7 days; cured 0 of 2; assay type: functional
Mus musculus [29] = experiment: Suppressive blood schizonticidal antimalarial activity evaluated in the trophozoite-induced Plasmodium berghei infection in mice (Mus musculus) at a dose 80 mg/kg given as no. of toxic deaths; assay type: functional; procedure, shortened: as §1
Mus musculus [30] = experiment: Suppressive blood schizonticidal antimalarial activity evaluated in the trophozoite-induced Plasmodium berghei infection in mice (Mus musculus) at a dose 40 mg/kg given as number of toxic deaths; assay type: ADME, organism-based; design: dose 40 mg/kg; conditions: in vivo; procedure, shortened: as §1
Plasmodium cynomolgi [31] = experiment: Cures in Plasmodium cynomolgi infected Rhesus monkeys (Macaca mulatta) on 0.316 mg/kg/day after 7 days; cured 0 of 1; assay type: functional
Plasmodium cynomolgi [32] = experiment: Cures in Plasmodium cynomolgi infected Rhesus monkeys (Macaca mulatta) on 0.316 mg/kg/day after 7 days; cured 2 of 4; assay type: functional
Plasmodium cynomolgi [33] = experiment: Cures in Plasmodium cynomolgi infected Rhesus monkeys (Macaca mulatta) on 10.0 mg/kg/day after 7 days; cured 1 of 1; assay type: functional
Mus musculus [34] = experiment: Suppressive blood schizonticidal antimalarial activity evaluated in the trophozoite-induced Plasmodium berghei infection in mice (Mus musculus) at a dose 640 mg/kg given as no. of cures; assay type: functional; procedure, shortened: as §3
Plasmodium cynomolgi [35] = experiment: Cures in Plasmodium cynomolgi infected Rhesus monkeys (Macaca mulatta) on 3.16 mg/kg/day after 7 days; cured 0 of 1; assay type: functional
Mus musculus [36] = experiment: Suppressive blood schizonticidal antimalarial activity evaluated in the trophozoite-induced Plasmodium berghei infection in mice (Mus musculus) at a dose 320 mg/kg given as number of cures; assay type: functional; procedure, shortened: as §3
Plasmodium cynomolgi [37] = experiment: Cures in Plasmodium cynomolgi infected Rhesus monkeys (Macaca mulatta) on 1 mg/kg/day after 7 days; cured 1 of 1; assay type: functional
Mus musculus [38] = experiment: Suppressive blood schizonticidal antimalarial activity evaluated in the trophozoite-induced Plasmodium berghei infection in mice (Mus musculus) at a dose 320 mg/kg; assay type: functional; procedure, shortened: as §2
Plasmodium cynomolgi [39] = experiment: Cures in Plasmodium cynomolgi infected Rhesus monkeys (Macaca mulatta) on 1 mg/kg/day after 7 days; cured 3 of 3; assay type: functional
Mus musculus [40] = experiment: Suppressive blood schizonticidal antimalarial activity evaluated in the trophozoite-induced Plasmodium berghei infection in mice (Mus musculus) at a dose 5 mg/kg; assay type: functional; design: unit not given beside the values; procedure, shortened: as §2
Plasmodium cynomolgi [41] = experiment: Cures in Plasmodium cynomolgi infected Rhesus monkeys (Macaca mulatta) on 0.1 mg/kg/day after 7 days; cured 1 of 3; assay type: functional

Row | SMILES | Toxic deaths (Plasmodium berghei [1]) | Delta MST (Plasmodium berghei [3]) | Delta MST (Mus musculus [4]) | Toxic deaths (Mus musculus [5]) | Toxic deaths (Mus musculus [7]) | Delta MST (Mus musculus [9]) | Cures (Mus musculus [12]) | Delta MST (Mus musculus [14]) | Cures (Mus musculus [15]) | Cures/no. of animals (Plasmodium cynomolgi [18]) | Cures (Plasmodium berghei [21]) | Delta MST (Mus musculus [22]) | Cures (Mus musculus [23]) | other results
1 | COc1cc(NC(C)CCCN)c2nccc(C)c2c1OC (stereo unspecified) | 5 | 5.7 | 7.1 | 1 | 4 | 8.9 |  |  |  |  |  |  |  | Cures (Plasmodium cynomolgi [2]): 11; Cures (Plasmodium cynomolgi [6]): 3; Cures (Plasmodium cynomolgi [8]): 1
2 | COc1cc(NC(C)CCCN)c2nccc(C)c2c1OCCCCCCCCOc1ccccc1 (stereo unspecified) | 1 | 3 | 9.4 |  | 2 | 4.4 | 3 | 0.6 |  |  |  |  |  | Cures/no. of animals (Plasmodium cynomolgi [10]): 2; Cures/no. of animals (Plasmodium cynomolgi [11]): 0; Cures/no. of animals (Plasmodium cynomolgi [13]): 1
3 | CCCCCCCOc1c(OC)cc(NC(C)CCCN)c2nccc(C)c12 (stereo unspecified) | 5 |  |  | 1 | 5 |  |  |  | 5 | 0 | 4 | 7.9 | 3 | Cures/no. of animals (Plasmodium cynomolgi [16]): 2; Cures (Mus musculus [17]): 3; Cures/no. of animals (Plasmodium cynomolgi [19]): Toxic; Cures/no. of animals (Plasmodium cynomolgi [20]): 4; Cures (Mus musculus [24]): 2
4 | CCCCCCOc1c(OC)cc(NC(C)CCCN)c2nc(C)ccc12 (stereo unspecified) | 3 | 6 |  |  | 3 | 11.4 | 3 | 2.7 |  | 0 | 1 |  |  | Cures/no. of animals (Plasmodium cynomolgi [25]): 0; Cures/no. of animals (Plasmodium cynomolgi [26]): 1
5 | COc1cc(NC(C)CCCN)c2ncccc2c1 (stereo unspecified) [PRIMAQUINE] | 5 | 4 | 5 | 2 | 5 | 9.4 |  |  |  | 0 |  |  |  | Cures/no. of animals (Plasmodium cynomolgi [27]): 1; Cures/no. of animals (Plasmodium cynomolgi [28]): 0
6 | COc1cc(NC(C)CCCN)c2ncc(C)cc2c1 (stereo unspecified) | 5 | 5.7 | 7.5 | 2 | 5 |  |  |  |  | 0 |  |  |  | Toxic deaths (Mus musculus [29]): 1; Cures/no. of animals (Plasmodium cynomolgi [27]): 2; Cures/no. of animals (Plasmodium cynomolgi [28]): 0
7 | COCCCCCCOc1c(OC)cc(NC(C)CCCN)c2nccc(C)c12 (stereo unspecified) | 5 |  |  | 5 |  |  |  |  | 2 | 0 | 2 | 6.9 | 3 | Cures/no. of animals (Plasmodium cynomolgi [10]): 2; Cures (Mus musculus [17]): 1; Toxic deaths (Mus musculus [30]): 3; Cures/no. of animals (Plasmodium cynomolgi [31]): 0
8 | CCCCOc1c(OC)cc(NC(C)CCCN)c2ncccc12 (stereo unspecified) | 5 | 6.5 | 6.7 | 3 |  |  |  | 4.1 |  |  |  |  |  | Cures/no. of animals (Plasmodium cynomolgi [10]): 2; Toxic deaths (Mus musculus [29]): 2; Cures/no. of animals (Plasmodium cynomolgi [32]): 2; Cures/no. of animals (Plasmodium cynomolgi [19]): Toxic
9 | CCCCCCCCCCOc1c(OC)cc(NC(C)CCCN)c2nccc(C)c12 (stereo unspecified) |  |  |  |  |  |  | 4 | 1.8 | 2 |  | 3 |  |  | Cures/no. of animals (Plasmodium cynomolgi [25]): 0; Cures/no. of animals (Plasmodium cynomolgi [33]): 1; Cures (Mus musculus [34]): 4; Cures (Mus musculus [24]): 4; Cures/no. of animals (Plasmodium cynomolgi [35]): 0; Cures (Mus musculus [36]): 5
10 | CCCOc1c(OC)cc(NC(C)CCCN)c2nccc(C)c12 (stereo unspecified) | 5 |  |  | 5 |  |  |  |  | 3 | 0 |  | 6 | 1 | Cures/no. of animals (Plasmodium cynomolgi [37]): 1; Cures/no. of animals (Plasmodium cynomolgi [16]): 2; Cures (Mus musculus [17]): 1; Toxic deaths (Mus musculus [30]): 3
11 | CCCCCCOc1c(OC)cc(NC(C)CCCN)c2ncccc12 (stereo unspecified) | 1 | 3.7 | 6.5 |  |  |  | 1 |  |  |  |  |  |  | Delta MST (Mus musculus [38]): 0.1; Cures/no. of animals (Plasmodium cynomolgi [39]): 3; Cures/no. of animals (Plasmodium cynomolgi [33]): 1; Cures/no. of animals (Plasmodium cynomolgi [28]): 0; Cures (Mus musculus [24]): 1
12 | CCCCOCCOc1c(OC)cc(NC(C)CCCN)c2nccc(C)c12 (stereo unspecified) |  |  |  | 3 | 4 |  |  |  | 4 |  | 2 | 3.3 | 3 | Cures/no. of animals (Plasmodium cynomolgi [37]): 1; Toxic deaths (Mus musculus [29]): 4; Cures/no. of animals (Plasmodium cynomolgi [16]): 2; Cures/no. of animals (Plasmodium cynomolgi [19]): Toxic; Delta MST (Mus musculus [40]): 4.3; Cures/no. of animals (Plasmodium cynomolgi [41]): 1
